For assay [1], the target named is T1, Histamine H2 receptor (Cavia porcellus, UniProt P47747). Briefly: Antagonistic activity against H2 receptor in guinea pig was evaluated. In a few lines:
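Isolated guinea pig atrium preparation loaded with 400-mg tension, with propranolol (0.5 μM) present throughout. Histamine concentration-response curves were run with and without several antagonist concentrations (B). The dose ratio x was taken from histamine concentrations giving half-maximal responses. K_B was calculated as B/(x − 1), and pA2 = −log K_B.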

Assay [2] has as its target T1, Histamine H2 receptor. Briefly: Antagonistic activity against H2 receptor in guinea pig.

T1 sequence (P47747 whole entry): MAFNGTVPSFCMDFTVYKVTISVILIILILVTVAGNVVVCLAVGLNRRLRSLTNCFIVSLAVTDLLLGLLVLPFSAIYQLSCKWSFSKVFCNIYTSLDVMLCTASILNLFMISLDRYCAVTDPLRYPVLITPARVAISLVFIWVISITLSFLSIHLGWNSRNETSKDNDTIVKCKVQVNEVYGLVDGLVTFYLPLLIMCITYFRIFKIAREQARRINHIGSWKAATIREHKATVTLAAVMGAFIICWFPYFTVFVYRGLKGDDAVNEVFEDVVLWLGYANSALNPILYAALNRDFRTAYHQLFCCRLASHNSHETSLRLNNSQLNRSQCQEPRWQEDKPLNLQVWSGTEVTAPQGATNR

`CSC(=NCCSCc1[nH]cnc1C)NCCCc1cnc[nH]1` returned a Kd at Histamine H2 receptor [1] of 17.8 µM. In turn, `Cc1nc[nH]c1CSCCNC(=N)NCCCc1cn(C)cn1` gave a Kd at Histamine H2 receptor [2] of 1.58 µM.

As a reminder, the Kd is the constant that tells how readily two partners part at equilibrium. The low end stands for higher affinity, the high end for lower affinity.

Source of the values: BindingDB's records for doi:10.1021/jm00148a007 (1985).
